Compound activity: PubChem BioAssay, several laboratories
TAAR1 antag = antagonists of human TAAR1; Q96RJ0; CHO RD-HGA16 TAAR1, Fluo-8 calcium fluorescence, antagonist; inhibition, % at 3 µM; hit rate 1.5% among 360,000; AID 624466;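 active = inhibition above a per-plate cutoff, the mean inhibition of test compounds on that plate plus 3 SD, cut at about 49% in these data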;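 also: 0% = DMSO plus EC80 beta-PEA response and 100% = DMSO alone without agonist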
Target sequence (Q96RJ0 whole entry, looked up): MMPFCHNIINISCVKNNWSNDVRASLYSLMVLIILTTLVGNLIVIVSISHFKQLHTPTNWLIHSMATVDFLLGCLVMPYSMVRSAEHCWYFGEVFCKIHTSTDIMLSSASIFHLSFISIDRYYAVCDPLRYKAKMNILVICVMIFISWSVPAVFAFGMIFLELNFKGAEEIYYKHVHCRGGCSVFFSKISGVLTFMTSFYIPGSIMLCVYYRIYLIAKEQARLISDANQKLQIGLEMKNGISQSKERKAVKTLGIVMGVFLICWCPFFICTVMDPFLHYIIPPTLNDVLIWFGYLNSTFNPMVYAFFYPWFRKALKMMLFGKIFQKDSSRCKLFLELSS
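Assay system: CHO-derived RD-HGA16 cells stably expressing human TAAR1 plus Gα16. Timing: 140 s kinetic read after compound, 140 s after agonist. Technique: kinetic Fluo-8 calcium fluorescence measurement. Measure: % inhibition of agonist calcium response.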
ANO1 activ = activates or potentiates the mouse TMEM16A chloride channel | HEK293 TMEM16A/YFP-H148Q/I152L, iodide quench fluorescence; hits give low values | B-score at 10 µM | hit rate 0.3% among 340,000;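 active = fluorescence-ratio B-score plate-corrected deviation score at least 3 library SD below zero, with starting fluorescence score within 5 deviations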;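 also: channel opened by trigger with iodide after compound preincubation; score built on the fluorescence ratio of max minus min over baseline; more negative score means more quench and so TMEM16A activation or potentiation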
TMEM16A inh = inhibitors of mouse TMEM16A calcium-activated chloride channel; Q8BHY3; HEK293 TMEM16A/YFP iodide influx fluorescence, ionomycin; normalized B-score (activity score, 25-100; higher = stronger inhibition) at 10 µM; hit rate 1.2% among 310,000;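 active = ratio plate-corrected score three or more library SD toward inhibition, starting fluorescence score within five deviations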;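 also: score derived from kinetic fluorescence span divided by baseline fluorescence per well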
CRFR2-BP antag = antagonists of CRF-binding protein/CRF-R2 receptor complex; inhibition, % at 11.8 µM; HEK293 CRF-R2/CRF-BP, CRF-induced calcium fluorescence; hit rate 0.59% among 350,000;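 active = inhibition of the ligand-induced calcium signal above about 50% at the single tested concentration, limit read from the data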
TAAR1 ag = human TAAR1 agonism; Q96RJ0; CHO RD-HGA16 TAAR1, Fluo-8 calcium fluorescence; vehicle wells 0%, saturating PEA agonist 100%; activation, % at 3 µM; hit rate 0.99% among 360,000;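 active = activation above the mean activation of all test compounds in the run plus 3 SD, cut at about 38% in these data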
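Assay system – CHO-derived RD-HGA16 cells with stable Gα16 and human TAAR1 · Compound dosing – one-point dosing at 3 µM (nominal) · Incubation – 17-24 h seeding, 75 min 37 °C dye, 30 min RT · Measured by – kinetic Fluo-8 calcium fluorescence · Control set – DMSO vehicle as 0%, PEA at EC100 as 100% · Repeats – single well for each compound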
CRFBP-R2 agonist = agonists of human CRF-binding protein/CRF-R2 receptor complex. activation, % at 13.2 µM. hit rate 0.46% among 350,000. AID 588473. HEK293 CRF-R2/CRF-BP, calcium dye fluorescence (FLIPR); percent of saturating CRF peptide response;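 active = activation of at least 50%, plus an integration ratio under a set limit after plate pattern correction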;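 also: plate controls were neutral control wells without compound for no effect and CRF at EC100 for full effect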
TAAR1 nonsel count = nonselective antagonist in TAAR1 antagonist counter-screen | shares compounds with TAAR1 antag | counterscreen cell line, calcium fluorescence, antagonist mode | inhibition, % at 3 µM | hit rate 77% among 2,400 | AID 651780; in the data active = inhibition above about 22%;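 also: CHO-Ga16 host cells stimulated with ATP at an EC80 level; 0% = agonist EC80 plus vehicle and 100% = vehicle without agonist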
TAAR1 ant conf = confirmation of human TAAR1 antagonists. shares compounds with TAAR1 antag. TAAR1-expressing cells, fluorescence antagonist read-out. inhibition, % at 3 µM. hit rate 40% among 2,400; in the data active = inhibition above about 49%;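 also: CHO-Ga16 host cells challenged with agonist PEA near its EC80; 0% = agonist at EC80 plus vehicle and 100% = vehicle with no agonist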
Ga16 nonsel ag = nonselective Ga16 agonism, counter-screen; shares compounds with TAAR1 antag; Ga16-expressing cells, calcium fluorescence, agonist counterscreen; activation, % at 3 µM; hit rate 18% among 2,400; AID 651953; in the data active = activation above about 12%;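 also: 0% = vehicle wells and 100% = saturating stimulus response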
TAAR1 ag count = TAAR1 agonism, antagonist counter-screen | shares compounds with TAAR1 antag | hTAAR1 cell line, fluorescence activation, agonist mode | activation, % at 3 µM | hit rate 2% among 2,400; in the data active = activation above about 37%;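 also: CHO cells stably expressing TAAR1 with calcium dye readout; 0% = DMSO vehicle and 100% = full agonist response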
* = called active by the depositor; i = inactive; / = no result given. An excerpt weighted towards active compounds, which were near 3.9% of everything screened.

SMILES	TAAR1 antag	ANO1 activ	TMEM16A inh	CRFR2-BP antag	TAAR1 ag	CRFBP-R2 agonist	TAAR1 nonsel count	TAAR1 ant conf	Ga16 nonsel ag	TAAR1 ag count
Cc1ccc(S(=O)(=O)N(C)c2ccc(OC(=O)CN3C(=O)NC4(CCCC4)C3=O)cc2)cc1C	82.0*	i	i	-0.7	13.4	0.5	39.7*	51.4*	11.5*	8.2
Cc1noc(C)c1C(=O)Nc1cc(Cl)ccc1N1CCOCC1	-1.5	i	/	-6.6	0.3	0.6	/	/	/	/
O=C(CCN1C(=O)/C(=C\c2ccccc2Cl)SC1=S)Nc1cccnc1	49.9*	i	i	5.6	12.1	-0.1	47.7*	69.2*	17.8*	22.6
Cc1ccc(C)c(NC(=O)c2cc[n+](C)cc2)c1	-6.2	i	i	-1.8	5.3	1.3	/	/	/	/
O=C(Cc1ccc(Cl)cc1)Nc1cccc(-c2nnc(-c3ccco3)o2)c1	62.4*	i	i	-17.6	17.6	1.1	27.5*	40.3	10.9	11.2
COC(=O)c1ccc(C)c(NC(=O)CSc2nnc3ccccn23)c1	87.5*	i	/	8.5	-1.7	-0.7	2.9	-0.1	0.2	10.2
O=[N+]([O-])c1ccccc1N/N=C/c1c[nH]c2ccccc12	1.0	i	i	11.6	-1.8	-0.2	/	/	/	/
O=C(c1cc(-c2ccccc2)nc2ccccc12)N1CCc2ccccc2C1	-5.1	i	i	-10.5	7.0	-0.9	/	/	/	/
COc1ccc(C)cc1NC(=O)Cc1csc(NC(=O)Nc2ccccc2OC)n1	72.6*	/	/	-7.0	6.5	-1.7	26.9*	47.7	8.3	6.1
COc1ccc(C2=NOC(Cn3nc(C(=O)NCc4ccco4)cc3-c3ccccc3)C2)cc1 (stereo unspecified)	66.2*	i	i	6.3	19.2	0.2	33.9*	56.3*	8.7	6.2
O=C(/C=C1\OCc2ccccc21)c1ccccc1	-17.6	/	/	/	0.7	/	/	/	/	/
CCc1ccc(NC(=O)CC2C(=O)N(c3ccc(C)cc3)C(=O)N2C2CC2)cc1 (stereo unspecified)	-24.6	i	i	-3.4	0.5	-0.3	/	/	/	/
CC(=O)NC(CC(=O)Oc1ccc(C)cc1Br)c1ccccc1 (stereo unspecified)	-14.8	i	i	7.8	2.6	-1.9	/	/	/	/
O=C(c1cc(-c2ccccc2Cl)nc2ccc(Br)cc12)N1CCN(c2ccccn2)CC1	59.1*	i	25*	-6.1	5.5	2.2	30.3*	46.8	9.4	21.1
O=C(COc1ccc(Cl)cc1)Nc1ccc(N2CCN(C(=O)c3ccco3)CC2)cc1	79.7*	i	i	1.2	22.8	-1.0	41.9*	45.9	12.1*	27.7
Cc1nn(CC(=O)NC2CC2)c(C)c1S(=O)(=O)N(C)C	-3.4	/	/	1.3	0.8	-0.2	/	/	/	/
CC(=O)Nc1ccc(SCC(=O)c2cc(C)n(Cc3cccs3)c2C)cc1	18.3	i	i	-6.9	12.9	-0.1	/	/	/	/
CC(C)(C)OC(=O)COc1cc(O)c2c(=O)cc(-c3ccccc3)oc2c1	5.6	i	i	-4.2	-2.0	-0.7	/	/	/	/
CCC(C)(C)NC(=O)C(c1cccc(OC)c1OC)N(C(=O)CCC(=O)Nc1cc(C)on1)C(C)C (stereo unspecified)	-2.7	i	i	4.5	5.0	0.3	/	/	/	/
Cn1c(C(=O)c2ccncc2)cc2ccccc21	3.9	i	i	-9.5	-1.1	0.1	/	/	/	/
CCn1c(=N)c(S(=O)(=O)c2ccccc2)cc2c(=O)n3ccccc3nc21	-1.9	i	i	3.6	9.3	12.1	/	/	/	/
C(=Nn1cnnc1)c1ccc2c(c1)CCC2	1.7	/	/	-4.1	-0.7	-1.4	/	/	/	/
Cc1ccccc1-c1cc(C(=O)NCc2ccc(OC(F)(F)F)cc2)n(CC2CC(c3cccnc3)=NO2)n1 (stereo unspecified)	70.3*	i	/	-2.0	15.8	1.9	35.9*	52.9*	7.3	11.0
